From ChEMBL document CHEMBL3739273, “Synthesis, biological activity evaluation and molecular docking studies of novel coumarin substituted thiazolyl-3-aryl-pyrazole-4-carbaldehydes” (Bioorg Med Chem Lett, 2015)
Values after ≈ are worked out from the molar mass of the structure shown. Active and inactive are the calls of the source. The rule behind the calls is not given here.

How the values were obtained:
Staphylococcus aureus [1] = assay: Antibacterial activity against methicillin-resistant Staphylococcus aureus NCTC 13616 after 24 hrs by microtiter plate method; format: functional; conditions: NCTC 13616, 24 h
Bacillus spizizenii [2] = assay: Bactericidal activity against Bacillus subtilis ATCC 6633 after 24 hrs; format: functional; conditions: ATCC 6633, 24 h, read-out: MBC99.9
In short: (§1)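 MBC determined by a standard MBC protocol alongside the MIC, with values in µg/mL. Gentamycin sulfate and ampicillin were the references.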

Klebsiella pneumoniae [3] = assay: Antibacterial activity against Klebsiella pneumoniae ATCC 43816 after 24 hrs by microtiter plate method; format: functional; conditions: ATCC 43816, 24 h
In short: (§2)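 Test concentrations reported in µg/mL. Gentamycin sulfate and ampicillin were the reference drugs.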

Klebsiella pneumoniae [4] = assay: Bactericidal activity against Klebsiella pneumoniae ATCC 43816 after 24 hrs; format: functional; conditions: ATCC 43816, 24 h, read-out: MBC99.9; in short: as §1
Proteus vulgaris [5] = assay: Antibacterial activity against Proteus vulgaris ATCC 13315 assessed as growth inhibition at 100 ug/ml after 24 hrs by agar well diffusion method; format: functional; conditions: for zone of inhibition at 100 µg/mL: ATCC 13315, 24 h, read-out: IZ
In short: (§3)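 Agar well diffusion. Compounds were tested at 10, 20, 100, 200 and 300 µg/mL, and the zone of inhibition was measured in mm. Gentamycin sulfate was the reference drug.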

Bacillus cereus [6] = assay: Antibacterial activity against Bacillus cereus ATCC 14579 assessed as growth inhibition at 100 ug/ml after 24 hrs by agar well diffusion method; format: functional; in short: as §3
[7] = n-Octanol-phosphate buffer partition coefficient, log P of the compound at pH 7.4 after 30 mins by shake flask method; format: physicochemical
In short: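 Shake-flask partition between n-octanol and 50 mM phosphate buffer, pH 7.4. P calculated and expressed as logP.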

Escherichia coli [8] = assay: Bactericidal activity against Escherichia coli ATCC 8739 after 24 hrs; format: functional; conditions: ATCC 8739, 24 h, read-out: MBC99.9; in short: as §1
Proteus vulgaris [9] = assay: Bactericidal activity against Proteus vulgaris ATCC 13315 after 24 hrs; format: functional; conditions: ATCC 13315, 24 h, read-out: MBC99.9; in short: as §1
MCF7 = assay: Anticancer activity against human MCF7 cells assessed as cell viability after 48 hrs by MTT assay; format: functional, cell-based; conditions: MCF7, 48 h
In short: (§4)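 MTT cytotoxicity assay in human DU-145 prostate, MCF-7 breast and HeLa cervical cancer cell lines. Doxorubicin was the reference drug.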

Proteus vulgaris [10] = assay: Antibacterial activity against Proteus vulgaris ATCC 13315 after 24 hrs by microtiter plate method; format: functional; conditions: ATCC 13315, 24 h; in short: as §2
Klebsiella pneumoniae [11] = assay: Antibacterial activity against Klebsiella pneumoniae ATCC 43816 assessed as growth inhibition at 100 ug/ml after 24 hrs by agar well diffusion method; format: functional; conditions: for zone of inhibition at 100 µg/mL: ATCC 43816, 24 h, read-out: IZ; in short: as §3
[12] = Anticancer activity against human DU145 cells assessed as cell viability after 48 hrs by MTT assay; format: functional, cell-based; conditions: DU-145, 48 h; in short: as §4
Escherichia coli [13] = assay: Antibacterial activity against Escherichia coli ATCC 8739 after 24 hrs by microtiter plate method; format: functional; conditions: ATCC 8739, 24 h; in short: as §2
HeLa [14] = assay: Anticancer activity against human HeLa cells assessed as cell viability after 48 hrs by MTT assay; format: functional, cell-based; in short: as §4
HeLa [15] = assay: Anticancer activity against human HeLa cells assessed as cell viability at 10 uM after 48 hrs by MTT assay; format: functional, cell-based
Bacillus spizizenii [16] = assay: Antibacterial activity against Bacillus subtilis ATCC 6633 after 24 hrs by microtiter plate method; format: functional; conditions: ATCC 6633, 24 h; in short: as §2
Staphylococcus aureus [17] = assay: Antibacterial activity against methicillin-resistant Staphylococcus aureus NCTC 13616 assessed as growth inhibition at 100 ug/ml after 24 hrs by agar well diffusion method; format: functional, organism-based
In short: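 Agar well diffusion assay with compounds applied to wells at several concentrations, including the 100 level reported here. The zone of inhibition was measured in mm. Gentamycin sulfate was the standard drug.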

Cytochrome P450 2A6 = biological target: T1, Cytochrome P450 2A6 (Homo sapiens, UniProt P11509); assay: Inhibition of human microsomal CYP2A6; format: ADME
T1 sequence (P11509 whole entry): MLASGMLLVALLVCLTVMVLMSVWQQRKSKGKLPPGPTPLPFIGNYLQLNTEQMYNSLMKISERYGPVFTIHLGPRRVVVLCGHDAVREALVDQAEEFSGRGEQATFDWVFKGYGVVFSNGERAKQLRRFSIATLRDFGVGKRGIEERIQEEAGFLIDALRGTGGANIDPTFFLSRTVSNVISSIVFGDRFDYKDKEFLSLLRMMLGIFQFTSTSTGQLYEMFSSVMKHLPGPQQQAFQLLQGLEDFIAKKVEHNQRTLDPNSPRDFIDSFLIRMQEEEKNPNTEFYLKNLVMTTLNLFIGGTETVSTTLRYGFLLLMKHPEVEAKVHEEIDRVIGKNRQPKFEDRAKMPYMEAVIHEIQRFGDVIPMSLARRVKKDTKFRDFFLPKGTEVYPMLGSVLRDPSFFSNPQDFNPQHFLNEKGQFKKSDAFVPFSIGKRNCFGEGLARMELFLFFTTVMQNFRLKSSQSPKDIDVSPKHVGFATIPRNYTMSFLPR

Escherichia coli [18] = assay: Antibacterial activity against Escherichia coli ATCC 8739 assessed as growth inhibition at 100 ug/ml after 24 hrs by agar well diffusion method; format: functional; conditions: for zone of inhibition at 100 µg/mL: ATCC 8739, 24 h, read-out: IZ; in short: as §3
Staphylococcus aureus [19] = assay: Bactericidal activity against methicillin-resistant Staphylococcus aureus NCTC 13616 after 24 hrs; format: functional; conditions: NCTC 13616, 24 h, read-out: MBC99.9
In short: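 MBC determined by a standard MBC protocol run alongside the MIC determination. Gentamycin sulfate and ampicillin served as reference drugs.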

Bacillus spizizenii [20] = assay: Antibacterial activity against Bacillus subtilis ATCC 6633 assessed as growth inhibition at 100 ug/ml after 24 hrs by agar well diffusion method; format: functional, organism-based; in short: as §3
Bacillus cereus [21] = assay: Bactericidal activity against Bacillus cereus ATCC 14579 after 24 hrs; format: functional; conditions: ATCC 14579, 24 h, read-out: MBC99.9; in short: as §1
Bacillus cereus [22] = assay: Antibacterial activity against Bacillus cereus ATCC 14579 after 24 hrs by microtiter plate method; format: functional; conditions: ATCC 14579, 24 h; in short: as §2
HeLa [23] = assay: Induction of apoptosis in human HeLa cell assessed as nuclear condensation after 24 hrs by Hoechst 33258 staining based fluorescence microscopic analysis; format: functional
In short: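 HeLa cells treated at 10 µM for 24 h, washed with PBS, then stained with Hoechst 33258 ([…]) for 20 min. Chromatin condensation imaged by fluorescence microscopy with a DAPI filter.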

Compound	MIC (Staphylococcus aureus [1]) [µg/mL]	MBC (Bacillus spizizenii [2]) [µg/mL]	MIC (Klebsiella pneumoniae [3]) [µg/mL]	MBC (Klebsiella pneumoniae [4]) [µg/mL]	growth inhibition (GI) (Bacillus cereus [6])	logD at 0.5 h [7]	MBC (Escherichia coli [8]) [µg/mL]	MBC (Proteus vulgaris [9]) [µg/mL]	IC50 (MCF7) [µM]	MIC (Proteus vulgaris [10]) [µg/mL]	IC50 [12] [µM]	MIC (Escherichia coli [13]) [µg/mL]	IC50 (HeLa [14]) [µM]	MIC (Bacillus spizizenii [16]) [µg/mL]	growth inhibition (GI) (Staphylococcus aureus [17])	Ki (Cytochrome P450 2A6) [nM]	MBC (Staphylococcus aureus [19]) [µg/mL]	growth inhibition (GI) (Bacillus spizizenii [20])	MBC (Bacillus cereus [21]) [µg/mL]	MIC (Bacillus cereus [22]) [µg/mL]	also measured
O=Cc1cn(-c2nc(-c3cc4cc(Cl)ccc4oc3=O)cs2)nc1-c1ccc(Cl)cc1	134 (≈ 286 µM)	165 (≈ 352 µM)	117 (≈ 251 µM)	240 (≈ 512 µM)	Active	3.06	250 (≈ 534 µM)	260 (≈ 555 µM)	18.7	131 (≈ 279 µM)	14.9	126 (≈ 270 µM)	9.51	112 (≈ 240 µM)	Active	16.6	265 (≈ 566 µM)	Active	165 (≈ 352 µM)	111 (≈ 237 µM)	growth inhibition (GI) (Proteus vulgaris [5]): Active; growth inhibition (GI) (Klebsiella pneumoniae [11]): Active; growth inhibition (GI) (HeLa [15]): Active; growth inhibition (GI) (Escherichia coli [18]): Active
O=Cc1cn(-c2nc(-c3cc4cc(Br)ccc4oc3=O)cs2)nc1-c1ccccc1	116 (≈ 243 µM)	250 (≈ 523 µM)	117 (≈ 244 µM)	175 (≈ 366 µM)	Active	3.3	240 (≈ 502 µM)	250 (≈ 523 µM)	18.2	124 (≈ 259 µM)	35	118 (≈ 247 µM)	11	125 (≈ 261 µM)	Active	6.02	175 (≈ 366 µM)	Active	260 (≈ 544 µM)	129 (≈ 270 µM)	growth inhibition (GI) (Proteus vulgaris [5]): Active; growth inhibition (GI) (Klebsiella pneumoniae [11]): Active; growth inhibition (GI) (Escherichia coli [18]): Active
O=Cc1cn(-c2nc(-c3cc4cc(Br)ccc4oc3=O)cs2)nc1-c1ccc(Cl)cc1	123 (≈ 240 µM)	175 (≈ 341 µM)	115 (≈ 224 µM)	172 (≈ 335 µM)	Active	3.07	230 (≈ 449 µM)	250 (≈ 488 µM)	85	128 (≈ 249 µM)	22.3	118 (≈ 229 µM)	9.46	120 (≈ 233 µM)	Active	13.2	185 (≈ 361 µM)	Active	170 (≈ 332 µM)	115 (≈ 224 µM)	growth inhibition (GI) (Proteus vulgaris [5]): Active; growth inhibition (GI) (Klebsiella pneumoniae [11]): Active; growth inhibition (GI) (HeLa [15]): Active; growth inhibition (GI) (Escherichia coli [18]): Active
Cc1ccc(-c2nn(-c3nc(-c4cc5cc(Cl)cc(Cl)c5oc4=O)cs3)cc2C=O)cc1	116 (≈ 240 µM)	145 (≈ 301 µM)	101 (≈ 209 µM)	150 (≈ 311 µM)	Active	3.6	150 (≈ 311 µM)	210 (≈ 435 µM)	14.6	105 (≈ 218 µM)	14.7	101 (≈ 210 µM)	5.75	98.2 (≈ 204 µM)	Active	2.57	230 (≈ 477 µM)	Active	150 (≈ 311 µM)	100 (≈ 208 µM)	Activity (HeLa [23]): Active; zone of inhibition at 100 µg/mL (Proteus vulgaris [5]): 18 mm; zone of inhibition at 100 µg/mL (Klebsiella pneumoniae [11]): 20 mm; growth inhibition (GI) (HeLa [15]): Active; zone of inhibition at 100 µg/mL (Escherichia coli [18]): 18 mm
Cc1ccc(-c2nn(-c3nc(-c4cc5cc(Br)cc(Br)c5oc4=O)cs3)cc2C=O)cc1	106 (≈ 185 µM)	150 (≈ 263 µM)	79.1 (≈ 138 µM)	115 (≈ 201 µM)	Active	3.34	130 (≈ 228 µM)	150 (≈ 263 µM)	24.5	101 (≈ 176 µM)	10.8	86.5 (≈ 151 µM)	6.25	92.4 (≈ 162 µM)	Active	1.73	175 (≈ 306 µM)	Active	110 (≈ 193 µM)	72.8 (≈ 127 µM)	Activity (HeLa [23]): Active; zone of inhibition at 100 µg/mL (Proteus vulgaris [5]): 20 mm; zone of inhibition at 100 µg/mL (Klebsiella pneumoniae [11]): 24 mm; zone of inhibition at 100 µg/mL (Escherichia coli [18]): 22 mm
